# Bioassay records from PubChem.
# Shown are actives, neighbours in structure and some others; about 1.6% of the full set was active somewhere.
# LEDGF integ inh: blocks HIV-1 LEDGF/p75-dependent DNA integration | TR-FRET IN-LEDGF/p75 DNA integration, Eu/Cy5 | inhibition, % at 3.7 µM | 370,000 tested, 0.64% active;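 active means inhibition above the screen-wide mean plus 3 SD, cut at about 13% in these data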;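 further: signal is the Cy5 over europium emission ratio at 671 and 618 nm; 0% = plate median of compound wells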
# UHRF1 MBD2 ctr: UHRF1 methyl-DNA binding inhibition; 370,000 tested, 0.75% active; AID 687016; UHRF1 binding to methylated oligo, TR-FRET; inhibition, % at 4.4 µM; Q96T88; in the data active means inhibition above about 21%;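 further: UHRF1 SRA domain binding a hemimethylated CpG hairpin DNA probe; 0% = median of test compound wells and 100% = reference inhibitor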
# Target sequence (Q96T88 whole entry, looked up, the tested form may be a part): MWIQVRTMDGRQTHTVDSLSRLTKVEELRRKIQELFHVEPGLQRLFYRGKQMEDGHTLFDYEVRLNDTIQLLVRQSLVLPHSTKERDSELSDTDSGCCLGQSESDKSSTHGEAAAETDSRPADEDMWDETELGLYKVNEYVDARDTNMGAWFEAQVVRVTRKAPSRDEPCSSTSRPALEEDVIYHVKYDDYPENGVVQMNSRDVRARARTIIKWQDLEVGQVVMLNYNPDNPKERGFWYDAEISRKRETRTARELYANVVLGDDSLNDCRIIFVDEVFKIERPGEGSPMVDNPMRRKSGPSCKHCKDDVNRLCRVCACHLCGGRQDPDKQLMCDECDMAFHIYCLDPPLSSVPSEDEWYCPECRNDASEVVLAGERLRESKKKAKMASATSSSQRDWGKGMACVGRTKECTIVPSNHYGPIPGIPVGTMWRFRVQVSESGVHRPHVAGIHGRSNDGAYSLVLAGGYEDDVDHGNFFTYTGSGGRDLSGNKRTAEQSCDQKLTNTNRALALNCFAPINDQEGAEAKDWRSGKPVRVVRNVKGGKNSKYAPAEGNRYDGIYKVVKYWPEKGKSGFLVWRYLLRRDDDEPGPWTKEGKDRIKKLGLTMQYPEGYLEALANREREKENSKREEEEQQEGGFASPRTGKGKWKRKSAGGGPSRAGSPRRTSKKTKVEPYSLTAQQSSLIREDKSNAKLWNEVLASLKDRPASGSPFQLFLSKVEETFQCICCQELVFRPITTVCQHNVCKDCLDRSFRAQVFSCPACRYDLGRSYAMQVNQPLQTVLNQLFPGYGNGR
# TDP2 absorb: blocks human TDP2 phosphodiesterase activity; O95551; recombinant TDP2, T5PNP hydrolysis, p-nitrophenol absorbance 415 nm; inhibition, % at 12.8 µM; 370,000 tested, 0.34% active;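 active means inhibition above the mean of all tested compounds plus 3 SD, set per campaign, cut at about 25% in these data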;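 further: 0% = DMSO with enzyme and 100% = buffer with substrate but no TDP2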
#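 System – recombinant human TDP2 · Quantity – TDP2 enzyme at 120 nM final · Doses – single concentration, 12.8 µM nominal, with 1% DMSO · Incubation – 2 h at 37 °C · Measured by – epi absorbance of p-nitrophenol freed from T5PNP by hydrolysis · Read-out – % inhibition relative to enzyme-containing and enzyme-free wells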
# MBD2 inh: blocks human MBD2 binding to methylated DNA; inhibition, % at 4.4 µM; AID 686964; 370,000 tested, 0.31% active; TR-FRET, MBD2 binding to methylated oligonucleotide; in the data active means inhibition above about 13%
# * = called active by the depositor; ! = not active in a repeat.
SMILES,LEDGF integ inh,UHRF1 MBD2 ctr,TDP2 absorb,MBD2 inh
COC(=O)C1=NNC2C(=O)N(C3CCCCC3)C(=O)C12 (stereo not drawn),-1.0,25.8*,-5.5,10.6
S=c1[nH]nc(-c2cc(-c3ccccc3)n[nH]2)n1N=Cc1cccc(Oc2ccccc2)c1,2.4,1.4,-3.9,1.8
COCCCN1C(=O)[C@H](CC(=O)N2CCSCC2)[C@]2(C(=O)OC)CCCCC=C12,-5.0,0.0,10.9,0.9
COC(=O)c1cc(S(=O)(=O)N2CCOCC2)c(Cl)cc1N1CCOCC1,0.1,3.2,4.5,2.9
CCCCNS(=O)(=O)CC1NCc2cc(F)ccc21 (stereo not drawn),4.3,-0.3,-6.5,-1.1
COc1cc(-c2oc3cc(O)cc(O)c3c(=O)c2O[C@@H]2O[C@H](COC3O[C@@H](C)[C@H](O)[C@@H](O)[C@H]3O)[C@@H](O)[C@H](O)[C@H]2O)ccc1O (stereo partly drawn),1.6,-2.3,1.9,-4.3
CCNC(=O)OCCN1C(=O)CCC12CCC(c1ccc(Cl)cc1)CC2 (stereo not drawn),-0.2,0.6,1.4,-0.1
O=C(Cc1cccs1)N(c1ccc(F)cc1)C1(C(=O)NC2CCCCC2)CCCC1,0.5,26.9*,3.5,3.5
Cc1cccc(C)c1-n1nnnc1C1(C)CCC(=O)N1c1ccc(N2CCOCC2)cc1 (stereo not drawn),3.6,22.6*,11.4,12.2
CCCCCCSc1ccc(-c2nc3ccc(Cl)cn3c2NC2CCCCC2)cc1,-0.8,0.4,4.6,-1.7
CCc1ccccc1NC(=O)C1CCCN(S(=O)(=O)c2c(C)noc2C)C1 (stereo not drawn),2.2,-1.4,14.5,-2.2
COC(=O)[C@]12C[C@H](CC(=O)NCC34CC5CC(CC(C5)C3)C4)C(=O)N(Cc3ccc4c(c3)OCO4)C1=C[C@H](COCc1ccccc1)O[C@@H]2C,-4.5,2.1,-4.0,2.4
O=C1C(=O)c2ccccc2C(O)=C1c1ccccc1F,-3.9,-11.4,0.9,-15.3
S=C(NCCc1ccccc1)N1CCCC1,3.8,27.1*,-0.5,1.5
COc1ccc(OC)c(NC(=O)C2(C)CCN2C(=O)CCC2CCCC2)c1 (stereo not drawn),-0.3,0.9,-3.7,-2.2
O=C(O)c1c2c(nc3ccc(Cl)cc13)CCC2,3.6,3.2,-5.0,-6.6
CCOC(=O)c1c(N)sc(C(O)(C(F)(F)F)C(F)(F)F)c1-c1ccc(OC)cc1OC,-4.7,24.6*,-3.9,-2.5
Cc1cccc(C)c1NC(=O)C1(NC(=O)Cn2cccc([N+](=O)[O-])c2=O)CCCCC1,-2.6,23.6*,-2.9,3.1
CCN1CCN(Cc2ccc(NC(=O)c3ccc(C)c(NC(=O)N4CCNC4=O)c3)cc2C(F)(F)F)CC1,1.2,22.6*!,0.6,10.6
O=C(CN1CCCCC1)Nc1scc2c1c(=O)oc1ccccc12,0.0,21.0*,-4.5,4.9
Cc1ccc(-n2[nH]c3c4c(ccc3c2=O)C(=O)c2ccccc2C4=O)cc1,-3.0,26.7*,5.9,4.2
CC1CCN(C(=S)c2cn(Cc3cccc(F)c3)c3ccccc23)CC1,2.2,29.5*,3.1,-2.8
O=C(OC12CCCN(C1)/C(=C/c1cccnc1)C2)c1ccco1 (stereo not drawn),-1.3,1.0,2.6,-2.0
CN(C)CCNC(=O)c1cccc2nc3c(ccc4ccccc43)nc12,-1.0,-32.6,-2.6,31.4*
O=C(c1sc2cccc(F)c2c1Cl)N1CCN(c2ncccn2)CC1,-2.0,26.4*,1.3,11.5
SMILES,LEDGF integ inh,UHRF1 MBD2 ctr,TDP2 absorb,MBD2 inh
CCCCNc1c(-c2ccc(SC3CCCCC3)c(OC)c2)nc2ccc(Cl)cn12,10.8,23.7*,23.9,9.6
COc1cc(/C=C2\CCCc3c2nc2ccccc2c3C(=O)O)cc(OC)c1O,0.8,0.3,3.5,3.7
Cc1ccc(S(=O)(=O)NC2=NCN(CCOC(=O)c3ccc([N+](=O)[O-])cc3)CN2)cc1,3.3,60.2*,-9.8,2.5
CCCC(=O)Nc1ccc(N2CCCCC2)cc1,1.7,9.2,-13.6,2.2
COC(=O)C1CN(CCc2ccccc2)CCS(=O)(=O)N1Cc1ccc(Cl)cc1 (stereo not drawn),-1.7,-2.5,0.0,-2.8
CCOC(=O)c1sc2nc(OCc3cccnc3)cc(C)c2c1N,0.4,55.4*,-4.5,25.4*
O=C(OC12CCCN(C1)/C(=C/c1ccccc1)C2)c1ccc(Cl)cc1 (stereo not drawn),3.4,-3.7,1.7,-3.1
O=C(NCC1CC1)c1ccc(-n2ccnc2)c2ccoc12,10.4,24.8*,-21.0,8.8
CC(C)CNc1cccc2c1S(=O)(=O)N[C@@H](CC(C)C)CO2,-2.9,8.3,-6.0,-1.0
Cn1c(C(=O)N2CCCC(C(=O)NCCCSC3CCCCC3)C2)cc2sccc21 (stereo not drawn),-0.7,60.9*,-0.8,1.1
COC(=O)[C@]12C[C@H](CC(=O)N3CCCCC3)C(=O)N(Cc3ccco3)C1=C[C@H](C(C)(C)C)O[C@@H]2C,5.5,0.6,-4.5,6.0
CSCc1c(C(=O)OCC(=O)c2ccc[nH]2)oc2ccccc12,19.4*,19.3,-2.6,11.7
Cc1cc(Cl)ccc1NNC(N)=S,1.5,21.5*,-3.4,6.8
COC(=O)C1CN(Cc2cn(Cc3ccc(Cl)cc3)nn2)CCS(=O)(=O)N1Cc1ccc(Cl)cc1 (stereo not drawn),-1.1,14.9,-4.8,11.3
CCc1ccc2nc3nc(C)cc(C)c3c(N)c2c1,0.3,22.2*,-4.1,2.7
CCOC(=O)[C@@]12CN(C(=O)OC(C)(C)C)CC=C1N(Cc1ccc(OC)cc1)C(=O)[C@H]2CC(=O)N1CCN(C(=O)C2CC2)CC1,7.5,-1.4,1.9,-5.8
CCOc1cc(CNc2ccc3cn[nH]c3c2)ccc1OC,0.8,4.9,29.9*,-1.1
Cc1ccc(Cc2c(C(C)(C)C)nc3ccc(Br)cn23)cc1,2.4,22.8*,4.9,7.3
O=C(Nc1ccccn1)C1CCN(S(=O)(=O)c2ccc3c(c2)OCCCO3)CC1,4.6,-1.6,-1.1,0.4
COCN(C#N)c1nc(OC)nc(OC)n1,1.1,2.7,2.4,2.7
O=C(CN1C(=O)/C(=C/c2ccco2)SC1=S)NC1CCS(=O)(=O)C1 (stereo not drawn),55.2*,52.5*,16.1,-0.2
Cc1cc(C)n2cc(CSc3nnc(N)s3)nc2n1,8.9,22.0*,5.2,7.4
COc1ccc(/C=C/C(=O)O)cc1S(=O)(=O)NCc1ccccc1,87.7*,13.4,-15.0,7.7
CC(C)CCC(CCNCc1ccccn1)c1ccc(Cl)cc1 (stereo not drawn),15.3*,2.3,-1.5,0.6
Cc1ccc(NS(=O)(=O)c2ccc(C(=O)NCC(c3ccco3)N(C)C)cc2)cc1 (stereo not drawn),1.8,2.1,-3.9,1.3
CCCCS(=O)(=O)N1C2=NC(C(=O)OCC)=C(C(=O)OCC)C3N(Cc4ccc(Br)cc4)c4ccccc4[C@]23C[C@H]1C(=O)OC (stereo partly drawn),-1.6,-1.2,-3.5,7.5
